Measured values published in ChEMBL document CHEMBL1152892, “Synthesis and biological evaluation of 3,6-disubstituted [1,2,4]triazolo[3,4-b][1,3,4]thiadiazole derivatives as a novel class of potential anti-tumor agents” (Eur J Med Chem, 2009).
Blank lines part the entries; values can stand above or below the compound they belong to. The source made the active and inactive calls. No cut-off for these calls is given here.

What was measured:
[1] = target: Cyclin-dependent kinase 2 (Homo sapiens, UniProt P24941); assay: Inhibition of CDK2/Cyclin A
[2] = Inhibition of CDK4/Cyclin D
[3] = target: Cyclin-dependent kinase 1/cyclin B1 (Homo sapiens, UniProt P06493); assay: Inhibition of CDK1/Cyclin B; type: protein-complex assay
Chain of Cyclin-dependent kinase 1/cyclin B1 (P06493 whole entry): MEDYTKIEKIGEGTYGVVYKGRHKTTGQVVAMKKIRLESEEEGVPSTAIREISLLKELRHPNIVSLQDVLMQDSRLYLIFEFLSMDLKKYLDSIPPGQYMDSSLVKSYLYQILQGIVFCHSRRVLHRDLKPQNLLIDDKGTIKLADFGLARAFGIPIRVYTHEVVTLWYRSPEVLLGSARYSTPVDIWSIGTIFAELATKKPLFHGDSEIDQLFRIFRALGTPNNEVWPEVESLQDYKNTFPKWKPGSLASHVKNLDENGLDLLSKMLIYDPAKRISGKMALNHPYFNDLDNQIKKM
Chain of Cyclin-dependent kinase 1/cyclin B1 (P14635 whole entry, further chain): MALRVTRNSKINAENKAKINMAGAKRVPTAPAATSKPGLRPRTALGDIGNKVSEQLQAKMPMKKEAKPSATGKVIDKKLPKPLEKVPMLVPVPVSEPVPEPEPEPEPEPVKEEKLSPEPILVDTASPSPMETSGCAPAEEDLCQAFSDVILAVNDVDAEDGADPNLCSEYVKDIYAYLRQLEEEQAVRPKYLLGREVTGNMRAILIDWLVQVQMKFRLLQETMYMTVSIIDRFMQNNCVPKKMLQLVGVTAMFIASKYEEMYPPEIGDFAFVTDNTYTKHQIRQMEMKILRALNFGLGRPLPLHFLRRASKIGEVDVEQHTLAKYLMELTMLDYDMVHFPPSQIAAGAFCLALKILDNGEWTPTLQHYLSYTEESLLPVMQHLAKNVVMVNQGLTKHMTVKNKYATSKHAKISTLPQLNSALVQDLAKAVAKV

HCC 2998 = assay: Cytotoxicity against human HCC2998 cells after 48 hrs by sulforhodamine B assay; type: functional
How it was run: (§1)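 NCI human tumor panel. Cells in RPMI 1640 with 5% FBS and 2 mM L-glutamine, 5000–40,000 cells/well by growth characteristics, 24 h preincubation at 37 °C. Compound added at time zero at five 10-fold dilutions, top concentration agent-dependent. Incubated 48 h (5% CO2, 100% humidity), then sulforhodamine B stain and plate-reader OD. GI50 and TGI are the concentrations giving 50% and total growth inhibition, in µM.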

BT-549 = assay: Cytotoxicity against human BT549 cells after 48 hrs by sulforhodamine B assay; type: functional; how it was run: as §1
KM12 = assay: Cytotoxicity against human KM12 cells after 48 hrs by sulforhodamine B assay; type: functional; details: for GI50: KM12, 48 h; how it was run: as §1
HOP-92 = assay: Cytotoxicity against human HOP92 cells after 48 hrs by sulforhodamine B assay; type: functional; details: HOP-92, 48 h; how it was run: as §1
SR = assay: Cytotoxicity against human SR cells after 48 hrs by sulforhodamine B assay; type: functional; how it was run: as §1
SF-539 = assay: Cytotoxicity against human SF539 cells after 48 hrs by sulforhodamine B assay; type: functional; details: for GI50: SF-539, 48 h; how it was run: as §1
A498 = assay: Cytotoxicity against human A498 cells after 48 hrs by sulforhodamine B assay; type: functional; details: for GI50: A498, 48 h; how it was run: as §1
ACHN = assay: Cytotoxicity against human ACHN cells after 48 hrs by sulforhodamine B assay; type: functional; how it was run: as §1
MCF7 [4] = assay: Cytotoxicity against human MCF7 cells after 48 hrs by sulforhodamine B assay; type: functional; details: MCF7, 48 h; how it was run: as §1
HCT-15 = assay: Cytotoxicity against human HCT15 cells after 48 hrs by sulforhodamine B assay; type: functional; details: HCT-15, 48 h; how it was run: as §1
OVCAR-3 = assay: Cytotoxicity against human OVCAR-3 cells after 48 hrs by sulforhodamine B assay; type: functional; how it was run: as §1
SF-268 = assay: Cytotoxicity against human SF268 cells after 48 hrs by sulforhodamine B assay; type: functional; how it was run: as §1
[5] = (§2) Cytotoxicity against human […] cells after 48 hrs by sulforhodamine B assay; type: functional; how it was run: as §1
CCRF-CEM = assay: Cytotoxicity against human CCRF-CEM cells after 48 hrs by sulforhodamine B assay; type: functional; how it was run: as §1
UACC-62 = assay: Cytotoxicity against human UACC62 cells after 48 hrs by sulforhodamine B assay; type: functional; details: for GI50: UACC-62, 48 h; how it was run: as §1
NCI-H226 = assay: Cytotoxicity against human NCI-H226 cells after 48 hrs by sulforhodamine B assay; type: functional; details: NCI-H226, 48 h; how it was run: as §1
Hs-578T = assay: (§3) Cytotoxicity against human Hs 578T cells after 48 hrs by sulforhodamine B assay; type: functional; how it was run: as §1
HCT-116 [6] = assay: Antitumor activity against human HCT116 cells xenografted in nude mouse; type: functional, cell-based
HOP-62 = assay: Cytotoxicity against human HOP62 cells after 48 hrs by sulforhodamine B assay; type: functional; details: for GI50: HOP-62, 48 h; how it was run: as §1
CAKI-1 = assay: Cytotoxicity against human Caki1 cells after 48 hrs by sulforhodamine B assay; type: functional; details: for GI50: CAKI-1, 48 h; how it was run: as §1
MCF7 [7] = assay: Antitumor activity against human MCF7 cells assessed as cell growth at 10 uM after 48 hrs by sulforhodamine B assay; type: functional; details: MCF7, 48 h, read-out: Activity
How it was run: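 NCI primary screen, single concentration 10^-5 M against MCF7, NCI-H460 and SF-268. Cells in RPMI 1640 with 5% FBS and 2 mM L-glutamine, seeded at 5000–40,000 cells/well by cell type, preincubated 24 h at 37 °C. Compound added at time zero, then 48 h incubation (5% CO2, 100% humidity). Growth read by sulforhodamine B optical density, reported as growth percentage.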

HCT-116 [8] = assay: Cytotoxicity against human HCT116 cells after 48 hrs by sulforhodamine B assay; type: functional; how it was run: as §1
SNB-75 = assay: Cytotoxicity against human SNB75 cells after 48 hrs by sulforhodamine B assay; type: functional; how it was run: as §1
OVCAR-4 = assay: Cytotoxicity against human OVCAR4 cells after 48 hrs by sulforhodamine B assay; type: functional; how it was run: as §1
TK-10 = assay: Cytotoxicity against human TK10 cells after 48 hrs by sulforhodamine B assay; type: functional; details: TK-10, 48 h; how it was run: as §1
LOX IMVI = assay: Cytotoxicity against human LOXIMVI cells after 48 hrs by sulforhodamine B assay; type: functional; how it was run: as §1
NCI-H322M = assay: Cytotoxicity against human NCI-H322M cells after 48 hrs by sulforhodamine B assay; type: functional; how it was run: as §1
RPMI8266 = assay: as §2; type: functional; how it was run: as §1
[9] = as §3; type: functional; how it was run: as §1

SMILES: S=c1[nH]c(=S)c2c(Cc3nn4c(COc5ccc(Cl)cc5)nnc4s3)n[nH]c2[nH]1
IC50 [1]: 37 µM
IC50 [2]: > 48 µM
IC50 [3]: 29 µM

SMILES: Clc1ccc(OCc2nnc3sc(SSc4nn5c(COc6ccc(Cl)cc6)nnc5s4)nn23)cc1
GI50 (HCC 2998; HCC 2998, 48 h): 16.2 µM
GI50 (BT-549; BT-549, 48 h): 47.9 µM
pGI50 (KM12): inactive
GI50 (HOP-92): 18.2 µM
GI50 (SR): 14.1 µM
pGI50 (SF-539): inactive
GI50 (A498): 28.8 µM
pGI50 (ACHN): inactive
IC50 [1]: 0.82 µM
GI50 (MCF7 [4]): 44.7 µM
GI50 (HCT-15): 87.1 µM
IC50 [2]: 8 µM
GI50 (OVCAR-3; OVCAR-3, 48 h): 35.5 µM
pGI50 (SF-268): inactive
GI50 [5]: 44.7 µM
GI50 (CCRF-CEM): 75.9 µM
IC50 [3]: 11 µM
GI50 (UACC-62): 44.7 µM
GI50 (NCI-H226): 87.1 µM
pGI50 (Hs-578T): inactive
Activity (HCT-116 [6]): inactive
GI50 (HOP-62): 66.1 µM
GI50 (CAKI-1): 77.6 µM
growth at 10 µM (MCF7 [7]): 147%
pGI50 (HCT-116 [8]): inactive
pGI50 (SNB-75): inactive
GI50 (OVCAR-4; OVCAR-4, 48 h): 46.8 µM
GI50 (TK-10): 72.4 µM

SMILES: Nc1nc(O)c(Cc2nn3c(COc4ccc(Cl)cc4)nnc3s2)s1
pGI50 (HCC 2998): inactive
pGI50 (BT-549): inactive
GI50 (KM12): 7.41 µM
GI50 (HOP-92): 97.7 µM
GI50 (SR): 49 µM
GI50 (SF-539): 39.8 µM
GI50 (A498): 0.0537 µM
GI50 (LOX IMVI): 3.63 µM
GI50 (ACHN): 35.5 µM
IC50 [1]: 0.18 µM
GI50 (MCF7 [4]): > 100 µM
GI50 (HCT-15): 0.741 µM
IC50 [2]: 3 µM
pGI50 (OVCAR-3): inactive
GI50 (NCI-H322M): 11.2 µM
pGI50 (SF-268): inactive
pGI50 (RPMI8266): inactive
IC50 [3]: 0.91 µM
GI50 (UACC-62): 31.6 µM
GI50 [9]: 31.6 µM
Activity (HCT-116 [6]): Active
pGI50 (HOP-62): inactive
pGI50 (CAKI-1): inactive
growth at 10 µM (MCF7 [7]): 0%
pGI50 (SNB-75): inactive
GI50 (TK-10): 45.7 µM

SMILES: c1ccc(Cc2nnc3sc(SSc4nn5c(Cc6ccccc6)nnc5s4)nn23)cc1
IC50 [1]: 15 µM
IC50 [2]: 25 µM
IC50 [3]: 5.3 µM

SMILES: Nc1ccc(-c2nn3c(COc4ccc(Cl)cc4)nnc3s2)cc1
pGI50 (HCC 2998): inactive
GI50 (KM12): > 100 µM
GI50 (HOP-92): 97.7 µM
GI50 (SR): 91.2 µM
GI50 (SF-539): 34.7 µM
pGI50 (A498): inactive
pGI50 (LOX IMVI): inactive
GI50 (ACHN): 53.7 µM
IC50 [1]: 0.33 µM
GI50 (MCF7 [4]): 40.7 µM
IC50 [2]: 2.1 µM
pGI50 (OVCAR-3): inactive
pGI50 (NCI-H322M): inactive
GI50 (SF-268; SF-268, 48 h): 46.8 µM
GI50 [5]: 77.6 µM
GI50 (CCRF-CEM): 10 µM
IC50 [3]: 6.5 µM
pGI50 (UACC-62): inactive
GI50 (NCI-H226): 7.24 µM
GI50 [9]: 87.1 µM
Activity (HCT-116 [6]): inactive
GI50 (HOP-62): 20.4 µM
GI50 (CAKI-1): 49 µM
growth at 10 µM (MCF7 [7]): 128%
GI50 (HCT-116 [8]; HCT-116, 48 h): 34.7 µM
pGI50 (OVCAR-4): inactive
GI50 (TK-10): 85.1 µM

Now from value to compound:

IC50 [1]: 24 µM
IC50 [2]: > 48 µM
IC50 [3]: > 120 µM
SMILES: CCSc1nn2c(Cc3ccccc3)nnc2s1

IC50 [1]: 15 µM
IC50 [2]: > 120 µM
IC50 [3]: 28 µM
SMILES: NNc1nn2c(COc3ccc(Cl)cc3)nnc2s1

IC50 [1]: 23 µM
IC50 [2]: 11 µM
IC50 [3]: 6.8 µM
SMILES: Cc1nnc2sc(SSc3nn4c(C)nnc4s3)nn12

IC50 [1]: 23 µM
IC50 [2]: 37 µM
IC50 [3]: 25 µM
SMILES: Sc1nn2c(Cc3ccccc3)nnc2s1

IC50 [1]: 6.8 µM
IC50 [2]: 23 µM
IC50 [3]: 19 µM
SMILES: Cc1nnc2sc(S)nn12

IC50 [1]: 24 µM
IC50 [2]: > 120 µM
IC50 [3]: > 48 µM
SMILES: CCSc1nn2c(COc3ccc(Cl)cc3)nnc2s1

IC50 [1]: 24 µM
IC50 [2]: 10 µM
IC50 [3]: > 48 µM
SMILES: Cc1nnc2sc(Cc3n[nH]c4[nH]c(=S)[nH]c(=S)c34)nn12
